Activity calls are given as the source filed them. The rule behind the calls is not given here.

Series [1] deals with Vesicular stomatitis virus. The series can be described thus: Antiviral activity against Vesicular stomatitis virus infected in human HeLa cells assessed as reduction in viral cytopathic effect. Type of series: functional, organism-based. Summed up:
(§1)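 Confluent cell monolayers were infected with 100 CCID50 of virus (1 CCID50 is the dose infecting 50% of cultures) with test compound at varying concentrations (100, 20, … μM). CPE was scored once it was complete in untreated infected controls.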
For orientation: Damage to the host cells serves as the signal in cytopathic effect assays.

For series [2], the system named is Coxsackievirus B4. The series can be described thus: Antiviral activity against Coxsackievirus B4 infected in African green monkey Vero cells assessed as reduction in viral cytopathic effect. Type of series: functional, organism-based. The method in brief:
as §1

Series [3] concerns Human coronavirus 229E. The series can be described thus: Antiviral activity against Human coronavirus 229E infected in HEL cells assessed as reduction in viral cytopathic effect. The format is functional, organism-based. Summed up:
as §1

In series [4] the test system is Human betaherpesvirus 5. The series can be described thus: Antiviral activity against Human cytomegalovirus AD169 infected in HEL cells assessed as reduction in viral cytopathic effect. As to conditions: Human betaherpesvirus 5, AD169, HEL. The format is functional, organism-based. Summed up: as §1
Series [5] concerns Coxsackievirus B4. The series can be described thus: Antiviral activity against Human coxsackievirus B4 infected in human HeLa cells assessed as reduction in viral cytopathic effect. Type of series: functional, organism-based. Summed up:
as §1

Series [6] deals with Human alphaherpesvirus 1. The series can be described thus: Antiviral activity against thymidine kinase deficient acyclovir-resistant Human simplex virus 1 KOS infected in HEL cells assessed as reduction in viral cytopathic effect. The format is functional, organism-based. The following applies: Human alphaherpesvirus 1, KOS. The method in brief: as §1
Series [7] concerns Human alphaherpesvirus 2. The series can be described thus: Antiviral activity against Human simplex virus 2 G infected in HEL cells assessed as reduction in viral cytopathic effect. The format is functional, organism-based. The following applies: Human alphaherpesvirus 2, strain G. Summed up:
as §1

Series [8] is described as follows: Selectivity index, ratio of CC50 for HEL cells to EC50 for Varicella zoster virus Oka infected in HEL cells. The format is toxicity, cell-based. As to conditions: human, read-out: Ratio CC50/EC50. Summed up:
(§2)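 SI is CC50 divided by EC50. CC50 comes from the 3-day HEL Coulter-counter growth assay. EC50 comes from the VZV plaque-reduction assay (20 PFU inoculum).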

The subject of series [9] is Vaccinia virus. Kind of series: Antiviral activity against Vaccinia virus infected in HEL cells assessed as reduction in viral cytopathic effect. Type of series: functional, organism-based. As to conditions: Orthopoxvirus vaccinia. The method in brief:
as §1

Series [10] deals with Respiratory syncytial virus. The series can be described thus: Antiviral activity against Respiratory syncytial virus infected in human HeLa cells assessed as reduction in viral cytopathic effect. The format is functional, organism-based. The method in brief: as §1
The subject of series [11] is Human alphaherpesvirus 1. Kind of series: Antiviral activity against Human simplex virus 1 KOS infected in HEL cells assessed as reduction in viral cytopathic effect. Type of series: functional, organism-based. As to conditions: Human alphaherpesvirus 1, KOS. Summed up:
as §1

Series [12] concerns Human respirovirus 3. The series can be described thus: Antiviral activity against Human parainfluenza virus 3 infected in African green monkey Vero cells assessed as reduction in viral cytopathic effect. Type of series: functional, organism-based. The method in brief: as §1
Series [13] relates to HEL. Kind of series: Cytostatic activity against HEL cells after 3 days by Coulter counting method. Type of series: cell-based. As to conditions: human, 72 h. Summed up: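 HEL cells were seeded at 5 × 10^3 cells/well and grown for 24 h, then given medium with graded compound concentrations. After 3 days at 37 °C, cells were counted with a Coulter counter.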
The test system of series [14] is Influenza B virus. Kind of series: Antiviral activity against Influenza B virus infected in MDCK cells assessed as reduction in viral cytopathic effect. Type of series: functional, organism-based. Summed up: (§3)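 Nearly confluent MDCK cultures were infected with 100 CCID50 of virus with compound at varying concentrations (100, 20, … μM). CPE was scored when complete in untreated infected controls.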

For series [15], the system named is Influenza A virus H3N2. Kind of series: Antiviral activity against Influenza A virus H3N2 infected in MDCK cells assessed as reduction in viral cytopathic effect. The format is functional, organism-based. Summed up:
as §3

Series [16] deals with Influenza A virus. The series can be described thus: Antiviral activity against Influenza A virus (H1N1) infected in MDCK cells assessed as reduction in viral cytopathic effect. The format is functional, organism-based. The method in brief: as §3
Series [17] is described as follows: Cytotoxicity against HEL cells assessed as alteration of cell morphology by microscopic method. The following applies: human. The format is cell-based. Summed up:
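MCC is the lowest compound concentration giving a microscopically visible alteration of cell morphology.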

In series [18] the test system is Human immunodeficiency virus 1. The series can be described thus: Antiviral activity against Human immunodeficiency virus 1 LAV1 infected in primary human PBM cells after 6 days by reverse transcriptase activity-based assay. The format is functional, organism-based.
Series [19] concerns Sindbis virus. Kind of series: Antiviral activity against Sindbis virus infected in African green monkey Vero cells assessed as reduction in viral cytopathic effect. The format is functional, organism-based. Summed up: as §1
Series [20] relates to Human alphaherpesvirus 3. Kind of series: Antiviral activity against thymidine kinase deficient Varicella zoster virus 07/1 infected in HEL cells assessed as reduction in viral plaque formation. Type of series: functional, organism-based. The following applies: Human alphaherpesvirus 3, 07/1, HEL. Summed up: (§4)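 Confluent cultures were inoculated with 20 PFU of virus with compound at varying concentrations (100, 20, … μM). Plaques were counted once plaque formation was complete in untreated infected controls.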

Series [21] concerns Mammalian orthoreovirus 1. The series can be described thus: Antiviral activity against Reovirus-1 infected in African green monkey Vero cells assessed as reduction in viral cytopathic effect. Type of series: functional, organism-based. Summed up: as §1
Series [22] has as its system Human betaherpesvirus 5. Kind of series: Antiviral activity against Human cytomegalovirus Davis infected in HEL cells assessed as reduction in viral cytopathic effect. Type of series: functional, organism-based. The following applies: Human betaherpesvirus 5, Davis. The method in brief: as §1
Series [23] concerns Human alphaherpesvirus 3. The series can be described thus: Antiviral activity against Varicella zoster virus Oka infected in HEL cells assessed as reduction in viral plaque formation. The format is functional, organism-based. As to conditions: Human alphaherpesvirus 3, strain Oka vaccine. The method in brief: as §4
The nature of series [24]: Selectivity index, ratio of CC50 for HEL cells to EC50 for thymidine kinase deficient Varicella zoster virus 07/1 infected in HEL cells. The format is toxicity, cell-based. The following applies: human, read-out: Ratio CC50/EC50. The method in brief: as §2

Take `Cc1cn(C/C=C/CP(=O)(N[C@@H](C)C(=O)OC(C)C)Oc2ccccc2)c(=O)[nH]c1=O` (stereo not given in full): the outcome in series [1], in series [2], in [5], in series [10], in series [12] and in series [14] was inactive. Besides, the result in series [15], in series [16], in series [18], in [19] and in series [21] was inactive. In addition, the 50% effective concentration (EC50) (commonly the concentration that produces a half-maximal response) was > 100 µM in series [3]; 25.9 µM in series [4]; > 100 µM in series [6]; > 100 µM in series [7]; > 100 µM in series [9]; > 100 µM in series [11]. The EC50 in [20] amounted to 1.03 µM; in [22], 13.5 µM; in [23], 4.59 µM. Also, the selectivity ratio in series [8] is > 22; in series [24] it was > 97. Also, in [13], the half-maximal cytotoxic concentration (CC50) – broadly, the concentration giving 50% cytotoxicity – is > 100 µM. The MCC in [17] is > 100 µM.
As to `COC(=O)[C@H](C)NP(=O)(C/C=C/Cn1cc(C)c(=O)[nH]c1=O)Oc1ccccc1` (stereo not given in full), the result in series [1], in series [2], in [5], in series [10], in [12] and in series [14] was inactive. For the same compound, the result in series [15], in series [16], in series [18], in [19] and in series [21] was inactive. Moreover, the concentration for a half-maximal effect (EC50) was > 100 µM in series [3]; ≥ 72 µM in [4]; 23.5 µM in series [6]; 31 µM in series [7]; > 100 µM in series [9]; 59 µM in series [11]. In addition, the concentration giving a half-maximal response (EC50) in series [20] is 1.82 µM; in [22], ≥ 70 µM; in series [23], 8.13 µM. The figures for the selectivity ratio in series [8] and in [24] were > 12 and > 55, respectively. Further, the 50% cytotoxic concentration (CC50) in series [13] is > 100 µM. The MCC in [17] was > 100 µM.
Regarding `Cc1cn(C/C=C/C[P@](=O)(N[C@@H](C)C(=O)OCc2ccccc2)Oc2ccccc2)c(=O)[nH]c1=O`, the result in series [1], in series [2], in [5], in series [10], in series [12] and in [14] was inactive. The outcome in [15], in [16], in series [18], in series [19] and in [21] was inactive. The concentration for a half-maximal effect (EC50) was 24.6 µM in series [3]; 29.9 µM in [4]; 3.2 µM in [6]; 5.3 µM in series [7]; > 100 µM in [9]; 9.6 µM in [11]. Moreover, the values for the EC50 in series [20], in [22] and in series [23] were 0.33 µM, 44.7 µM and 0.39 µM, respectively. Also, the selectivity ratio in series [8] is ≥ 213; in [24], ≥ 252. Moreover, the CC50 in series [13] is ≥ 83 µM. In addition, the MCC in [17] was > 100 µM.
`Cc1cn(C/C=C/C[P@@](=O)(N[C@@H](C)C(=O)OCc2ccccc2)Oc2ccccc2)c(=O)[nH]c1=O`: the outcome in [1], in series [2], in series [5], in [10], in series [12] and in [14] was inactive. Moreover, the result in [15], in series [16], in [18], in [19] and in series [21] was inactive. For the same compound, the half-maximal effective concentration (EC50) stood at 60 µM in [3]; 34.2 µM in [4]; 4.1 µM in series [6]; 2.9 µM in series [7]; 11.5 µM in [11]; 0.39 µM in [20]. Besides, the EC50 in series [22] came out at 52.5 µM; in series [23], 0.59 µM. Further, the selectivity ratio in [8] came out at 93; in [24], 141. Further, the midpoint of cytotoxicity in series [13], the CC50, lay at 55 µM. The MCC in [17] was > 100 µM.
